# High-throughput results deposited in PubChem BioAssay by several laboratories.
# NadD block – blocks S. aureus nicotinate mononucleotide adenylyltransferase; 360,000 tested, 0.78% active; AID 602399; purified NadD enzyme, colorimetric absorbance read-out; inhibition, % at 20 µM; in the data active = inhibition above about 26%
# rCAG RNA binder – molecules binding r(CAG) RNA repeats. inhibition, % at 3 µM. 370,000 tested, 1.3% active. r(CAG) RNA repeat, TO-PRO-1 dye displacement fluorescence. AID 651821;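 active = inhibition above the plate cutoff, the mean of all test compounds on that plate plus 3 SD, cut at about 35% in these data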;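 note: 0% = DMSO alone and 100% = 100 µM mitoxantrone as full dye displacement; higher means more dye released from RNA so lower well fluorescence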
# ASAP1 inh – blocks human ASAP1-stimulated Arf1 GTP hydrolysis; inhibition, % at 16.5 µM; GDP FP detection; 360,000 tested, 0.19% active; in the data active = inhibition above about 25%;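 note: 0% = vehicle with enzyme and substrate and 100% = no enzyme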
# Target sequence (Q9ULH1 325-724 limits assumed): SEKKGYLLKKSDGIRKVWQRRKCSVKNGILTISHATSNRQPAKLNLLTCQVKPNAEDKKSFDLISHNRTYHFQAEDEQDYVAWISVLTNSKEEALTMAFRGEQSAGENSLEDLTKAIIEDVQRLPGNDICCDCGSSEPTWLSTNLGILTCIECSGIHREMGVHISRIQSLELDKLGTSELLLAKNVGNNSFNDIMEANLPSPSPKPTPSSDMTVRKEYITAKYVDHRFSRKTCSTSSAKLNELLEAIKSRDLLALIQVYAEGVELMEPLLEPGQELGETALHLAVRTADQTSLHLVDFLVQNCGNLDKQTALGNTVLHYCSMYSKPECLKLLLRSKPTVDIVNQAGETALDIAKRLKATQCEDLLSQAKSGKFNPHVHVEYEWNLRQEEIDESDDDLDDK
# ARFGAP1 inh – rat ARFGAP1 inhibition; 360,000 tested, 0.26% active; inhibition, % at 16.5 µM; Arfgap1-stimulated ARF1 GTP hydrolysis, GDP FP detection; Q62848; AID 651572;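 active = inhibition above a per-plate limit, mean inhibition of low control wells plus 3 SD, cut at about 25% in these data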;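 note: 0% = DMSO wells with enzyme and 100% = wells lacking Arfgap1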
# Target sequence (Q62848 1-136 limits assumed): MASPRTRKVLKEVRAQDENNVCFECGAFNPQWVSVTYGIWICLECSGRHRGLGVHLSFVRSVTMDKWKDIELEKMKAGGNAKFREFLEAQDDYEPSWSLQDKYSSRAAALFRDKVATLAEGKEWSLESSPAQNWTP
#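 system = rat Arfgap1 catalytic domain, aa 1-136 | technique = FP, GDP Alexa 633 tracer displaced from anti-GDP antibody, 620/688 nm | compound = one concentration, 16.5 µM, DMSO 1.26% | medium = HEPES-based buffer, pH 7.5 | timing = compound-enzyme preincubation 20 min, reaction 120 min, detection 60 min, 25 °C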
# rCAG binder conf – r(CAG) RNA repeat binding, confirmation; shares compounds with rCAG RNA binder; TO-PRO-1 dye displacement fluorescence; inhibition, % at 3 µM; 4,300 tested, 70% active;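 active = inhibition above a per-plate cutoff, the mean inhibition of sample wells plus 3 SD, cut at about 35% in these data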;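 note: loss of TO-PRO-1 fluorescence as compound displaces dye from 1x1 AA loop RNA; 0% = DMSO only wells and 100% = 100 µM mitoxantrone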
# dCAG dye counter – DNA CAG dye complex inhibition counter-screen; 4,300 tested, 94% active; inhibition, % at 3 µM; d(CAG) DNA oligo TO-PRO-1 dye displacement, fluorescence; shares compounds with rCAG RNA binder;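 active = inhibition above its plate's cutoff, the mean test-well inhibition plus 3 SD, cut at about 4.8% in these data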;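 note: 0% = DNA dye mix with DMSO and 100% = 100 µM mitoxantrone; hits displace the dye from DNA and so lower well fluorescence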
# dCAG dye DR – DNA CAG dye complex inhibition, dose response counter-screen; DNA CAG/GTC duplex TO-PRO-1 dye displacement fluorescence; IC50, µM; shares compounds with rCAG RNA binder; 250 tested, 20% active; in the data active = IC50 below about 10 µM
# Numbers without * were called inactive; i = inactive; . = no result given. In the library only some 2.2% were active in any assay of this set; here they are far more common.
SMILES,NadD block,rCAG RNA binder,ASAP1 inh,ARFGAP1 inh,rCAG binder conf,dCAG dye counter,others
Cc1ccc(S(=O)(=O)N2[C@@H](c3ccc(Cl)cc3)C(C(=O)O)=CC[C@H]2c2ccc(Cl)c(Cl)c2)cc1,8,86*,-3,-18,86*,59*,
Cc1ccc(S(=O)(=O)Nc2nc3ccc(N)cc3s2)cc1,-2,11,7,-2,.,.,
O=C1c2cc(CO)cc(O)c2C(=O)c2c(O[C@@H]3OC(CO)[C@@H](O)[C@@H](O)[C@@H]3O)cccc21 (stereo partly drawn),-2,0,-4,-2,.,.,
COc1ccc(-n2c(COc3ccc(C)cc3)nnc2SCC(=O)Nc2ccc(S(=O)(=O)Nc3cc(C)nc(C)n3)cc2)cc1,.,51*,.,.,44*,14*,
COc1cccc(C(c2c(C)[nH]n(-c3ccccc3)c2=O)c2c(C)[nH]n(-c3ccccc3)c2=O)c1OC,17,54*,-8,11,42*,14*,
CC(=O)N1CCN(c2ccc(N3CCN(Cc4ccccc4)[C@H](C)C3)c(C)c2)[C@@H](C)C1,.,2,22,14,.,.,
CCc1nc2ccc(C(=O)N3CCCC(C(N)=O)C3)cn2c1N(C)Cc1ccc(OC)cc1 (stereo not drawn),0,-1,-3,-5,.,.,
O=C(O)c1ccc(CNS(=O)(=O)c2ccc(Oc3ccccc3Cl)cc2)cc1,-4,39*,-9,5,28,6.6*,
CC(C)CN(C(=O)COc1ccc2ccc(=O)oc2c1)C1CCS(=O)(=O)C1 (stereo not drawn),0,0,12,12,.,.,
Cc1ccc(OCc2nnc(SCC(=O)Nc3ccc(S(N)(=O)=O)cc3)n2-c2ccc(Cl)cc2)cc1,.,11,.,.,.,.,
Cc1cc(C(=O)N/N=C/c2ccc([N+](=O)[O-])o2)c(C)o1,0,17,-1,0,.,.,
O=C(NC1CCCCN(Cc2cccc(Cl)c2)C1=O)c1ccc(Cl)cc1Cl (stereo not drawn),.,4,.,.,.,.,
COc1ccc(S(=O)(=O)Nc2c(C(=O)O)[nH]c3ccccc23)c(OC)c1,0,36*,-3,-6,19,4,
CCOC(=O)C1=C(C)N=c2s/c(=C\c3ccc(OCC(=O)O)c(OC)c3)c(=O)n2C1c1ccc(OC)cc1 (stereo not drawn),6,54*,4,-9,75*,38*,
O=C(Nc1nc(-c2ccco2)c(-c2ccco2)s1)c1cnccn1,.,44*,1,-3,22,13*,
O=C(Nc1ccc(Cl)c(S(=O)(=O)Nc2ccccc2Cl)c1)c1cccs1,-3,48*,8,3,29,11*,
COc1ccc(C(=O)NC2CCCc3c2cnn3-c2cccc(C)c2C)o1 (stereo not drawn),-4,-6,-5,0,.,.,
Cn1nc(C(C)(C)C)cc1NC(=O)C1(C)CCN1C(=O)C1(c2ccccc2)CCCC1 (stereo not drawn),-1,-1,7,-6,.,.,
O=C(O)c1ccc([N+](=O)[O-])c(CS(=O)(=O)c2ccccc2)c1,-2,0,6,8,.,.,
COc1ccc(NC(=O)Cn2c(=O)oc3cc(S(=O)(=O)N4CCCC4)ccc32)cc1,-1,8,13,6,.,.,
COC(=O)[C@H]1C[C@@]2(n3ccc4ccccc43)c3ccccc3N[C@H]2N1,.,9,.,.,.,.,
CC1(C(=O)NS(=O)(=O)C2CC2)CCCN(C(=O)c2cccc(OC(F)(F)F)c2)C1 (stereo not drawn),0,1,7,0,.,.,
CCOc1ccc(-c2cccc(NS(=O)(=O)c3ccccc3[N+](=O)[O-])c2)nn1,3,35*,3,3,21,8.5*,
O=C(CSc1nnc(COc2ccccc2)n1-c1ccccc1)Nc1ccc(S(=O)(=O)Nc2nccs2)cc1,.,75*,.,.,65*,28*,
Cc1cc(NC(=S)N(Cc2ccc(Cl)cc2)Cc2ccc(C(=O)O)cc2)ccc1Cl,18,69*,2,-1,83*,47*,
SMILES,NadD block,rCAG RNA binder,ASAP1 inh,ARFGAP1 inh,rCAG binder conf,dCAG dye counter,others
CCOc1ccc(-n2c(SCC(=O)Nc3ccc(S(=O)(=O)Nc4cc(C)nc(C)n4)cc3)nnc2-c2cccc(C)c2)cc1,.,47*,.,.,47*,16*,
CCOc1ccc(NC(=O)c2ccc3c(SCC(=O)O)c4c(nc3c2)CCCC4)cc1,13,4,17,2,.,.,
O=C1CC(c2ccccc2)=NN1c1nc(-c2ccccc2)cs1,13,65*,0,9,31,15*,
COC(=O)c1sc(-c2ccc(Cl)cc2)cc1NC(=O)COCC(=O)O,-10,46*,-11,-15,52*,12*,dCAG dye DR=i
Cc1cc(C)c(C)c(S(=O)(=O)Nc2cccc(S(=O)(=O)Nc3ccccc3C(=O)O)c2)c1C,2,78*,1,1,73*,38*,
N#Cc1c(-c2ccc(Cl)cc2)cc(-c2cccs2)nc1SCC(=O)O,16,66*,-9,-18,62*,25*,
O=[N+]([O-])c1ccccc1N/N=C/c1c[nH]c2ccccc12,-4,37*,8,6,25,16*,
CC[C@@H]1C=C(C(=O)O)[C@H](c2ccc(C)cc2)N1S(=O)(=O)c1ccc(C)cc1,-6,9,-11,8,.,.,
COc1cc(/C=C2/C(=O)NN(c3ccc(Cl)cc3)C2=O)cc(Br)c1O,-3,46*,-7,-5,25,8.9*,
CC(C)(C)C(C(=O)NCc1ccccc1)N1CCN(C(=O)C2CCCO2)CC1 (stereo not drawn),.,2,-9,2,.,.,
COc1ccc(C2c3ccccc3NC3C2C(=O)N(Cc2ccc(OC)cc2OC)[C@H]3Cc2ccccc2)cc1 (stereo partly drawn),.,13,.,.,.,.,
COc1ccc(-n2c(SCC(=O)Nc3ccc4c(c3)OCCO4)nnc2-c2ccccc2)cc1,.,9,.,.,.,.,
O=C(O)/C=C/c1cn(Cc2ccccc2)nc1-c1ccccc1,-6,0,-9,0,.,.,
COc1cc(NC(=O)c2ccc3c(c2)C(=O)N(CCC(C)C)C3=O)c(C(=O)O)cc1OC,1,6,11,-2,.,.,
COCCN1C[C@@H](CO)O[C@@H](n2cnc3c(N(C)C)ncnc32)C1,-2,1,-5,8,.,.,
Cc1ccc(C(=O)Nc2ccc(C)c(S(=O)(=O)Nc3ccccc3Cl)c2)s1,-1,36*,0,-2,46*,16*,
O=C1CC(NS(=O)(=O)c2cccnc2)CN1c1cccc(F)c1 (stereo not drawn),-1,-2,-10,-1,.,.,
COc1ccc(/C=C2\C(=O)NC(=S)N2C(=O)c2ccc(C)cc2)cc1,22,58*,5,0,76*,35*,
NC1=NC(=O)C(=Cc2ccccc2)S1,1,3,0,8,.,.,
NS(=O)(=O)c1ccc(-c2ccc(/C=N/Nc3ccc(C(=O)O)cc3)o2)cc1,-10,17,-3,13,.,.,
